Data as given in ChEMBL document CHEMBL4765238, “Structure-Based Discovery and Optimization of Benzo[ d]isoxazole Derivatives as Potent and Selective BET Inhibitors for Potential Treatment of Castration-Resistant Prostate Cancer (CRPC)” (J Med Chem, 2018).

Assays:
[1] = target: T1, Bromodomain-containing protein 4 (Homo sapiens, UniProt O60885); assay: Inhibition of HYSGRGK(Ac)GGK(Ac)GLGK(Ac)GGAK(Ac)RHRK(Biotin)-OH binding to recombinant human His6-tagged BRD4 bromodomain 1 (N44 to E168 residues) expressed in Escherichia coli BL21 (DE3) cells measured after 2 hrs by Alphascreen assay
[2] = target: T1, Bromodomain-containing protein 4; assay: Binding affinity to human recombinant His6-tagged BRD4 bromodomain 1 (N44 to E168 residues) expressed in Escherichia coli BL21 (DE3) cells assessed as change in entropy incubated for 1 hr by isothermal titration calorimetry
[3] = target: T1, Bromodomain-containing protein 4; assay: Binding affinity to human recombinant His6-tagged BRD4 bromodomain 1 (N44 to E168 residues) expressed in Escherichia coli BL21 (DE3) cells assessed as change in enthalpy incubated for 1 hr by isothermal titration calorimetry
[4] = target: T1, Bromodomain-containing protein 4; assay: Binding affinity to human recombinant His6-tagged BRD4 bromodomain 1 (N44 to E168 residues) expressed in Escherichia coli BL21 (DE3) cells assessed as gibbs free energy change incubated for 1 hr by isothermal titration calorimetry
[5] = target: Bromodomain-containing protein 2 (Homo sapiens) (UniProt P25440); assay: Binding affinity to human recombinant His6-tagged BRD2 bromodomain 1 (K77 to N194 residues) expressed in Escherichia coli BL21 (DE3) cells assessed as change in melting temperature at 200 uM incubated for 30 mins by SYPRO orange dye based thermal shift assay
Sequence of Bromodomain-containing protein 2 (Homo sapiens) (P25440 whole entry, looked up, the tested form may be a part): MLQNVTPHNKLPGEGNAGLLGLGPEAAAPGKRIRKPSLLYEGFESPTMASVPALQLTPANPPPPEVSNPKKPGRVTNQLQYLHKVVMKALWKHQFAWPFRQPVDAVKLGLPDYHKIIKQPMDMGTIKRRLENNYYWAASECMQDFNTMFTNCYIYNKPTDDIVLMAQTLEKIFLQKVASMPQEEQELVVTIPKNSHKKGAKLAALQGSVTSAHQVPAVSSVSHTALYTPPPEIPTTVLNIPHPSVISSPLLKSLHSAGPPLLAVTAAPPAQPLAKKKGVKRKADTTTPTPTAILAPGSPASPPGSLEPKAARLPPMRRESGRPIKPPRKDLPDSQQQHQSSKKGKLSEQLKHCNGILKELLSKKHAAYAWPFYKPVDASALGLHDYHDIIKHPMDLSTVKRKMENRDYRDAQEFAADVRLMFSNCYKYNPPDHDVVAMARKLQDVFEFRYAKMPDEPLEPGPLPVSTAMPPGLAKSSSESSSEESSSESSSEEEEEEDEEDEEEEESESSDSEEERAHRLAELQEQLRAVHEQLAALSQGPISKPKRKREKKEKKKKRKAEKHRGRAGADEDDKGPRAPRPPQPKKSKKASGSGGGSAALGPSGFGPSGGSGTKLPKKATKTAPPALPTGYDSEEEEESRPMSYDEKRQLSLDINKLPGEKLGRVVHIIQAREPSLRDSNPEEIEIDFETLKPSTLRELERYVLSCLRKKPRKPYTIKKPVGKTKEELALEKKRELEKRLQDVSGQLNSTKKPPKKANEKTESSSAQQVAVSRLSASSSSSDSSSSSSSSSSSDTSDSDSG
Summary of the method: (§1)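 Thermal shift assay measuring change in melting temperature of each isolated bromodomain module in the presence of compound versus without.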

[6] = target: Bromodomain-containing protein 3 (Homo sapiens) (UniProt Q15059); assay: Binding affinity to human recombinant His6-tagged BRD3 bromodomain 1 (P24 to E144 residues) expressed in Escherichia coli BL21 (DE3) cells assessed as change in melting temperature at 200 uM incubated for 30 mins by SYPRO orange dye based thermal shift assay; summary of the method: as §1
Sequence of Bromodomain-containing protein 3 (Homo sapiens) (Q15059 2-726 limits assumed): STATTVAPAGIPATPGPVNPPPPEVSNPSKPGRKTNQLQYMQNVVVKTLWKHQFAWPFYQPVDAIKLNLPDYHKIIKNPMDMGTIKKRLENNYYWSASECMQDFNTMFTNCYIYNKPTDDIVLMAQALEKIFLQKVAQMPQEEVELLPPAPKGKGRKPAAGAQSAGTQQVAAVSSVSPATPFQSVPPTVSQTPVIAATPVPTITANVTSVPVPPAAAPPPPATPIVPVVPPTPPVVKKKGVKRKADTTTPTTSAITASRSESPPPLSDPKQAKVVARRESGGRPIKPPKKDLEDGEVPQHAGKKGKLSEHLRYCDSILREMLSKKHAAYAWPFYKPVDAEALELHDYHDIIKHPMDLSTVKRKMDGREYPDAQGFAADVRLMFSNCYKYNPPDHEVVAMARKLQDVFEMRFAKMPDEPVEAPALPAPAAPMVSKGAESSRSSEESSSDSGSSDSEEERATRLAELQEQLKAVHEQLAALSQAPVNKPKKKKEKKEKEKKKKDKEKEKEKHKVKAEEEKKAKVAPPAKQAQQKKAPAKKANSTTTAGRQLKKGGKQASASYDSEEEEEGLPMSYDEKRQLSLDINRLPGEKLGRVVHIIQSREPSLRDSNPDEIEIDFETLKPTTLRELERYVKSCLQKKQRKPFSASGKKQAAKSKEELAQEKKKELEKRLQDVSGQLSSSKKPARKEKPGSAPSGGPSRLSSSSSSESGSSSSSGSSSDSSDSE

[7] = target: Bromodomain testis-specific protein (Homo sapiens) (UniProt Q58F21); assay: Binding affinity to human recombinant His6-tagged BRDT bromodomain 1 (N21 to E137 residues) expressed in Escherichia coli BL21 (DE3) cells assessed as change in melting temperature at 200 uM incubated for 30 mins by SYPRO orange dye based thermal shift assay; summary of the method: as §1
[8] = target: Bromodomain adjacent to zinc finger domain protein 2B (Homo sapiens) (UniProt Q9UIF8); assay: Binding affinity to human recombinant His6-tagged BAZ2B (S1858 to S1972 residues) expressed in Escherichia coli BL21 (DE3) cells assessed as change in melting temperature at 200 uM incubated for 30 mins by SYPRO orange dye based thermal shift assay; summary of the method: as §1
Sequence of Bromodomain adjacent to zinc finger domain protein 2B (Homo sapiens) (Q9UIF8 whole entry, the tested form may be a part): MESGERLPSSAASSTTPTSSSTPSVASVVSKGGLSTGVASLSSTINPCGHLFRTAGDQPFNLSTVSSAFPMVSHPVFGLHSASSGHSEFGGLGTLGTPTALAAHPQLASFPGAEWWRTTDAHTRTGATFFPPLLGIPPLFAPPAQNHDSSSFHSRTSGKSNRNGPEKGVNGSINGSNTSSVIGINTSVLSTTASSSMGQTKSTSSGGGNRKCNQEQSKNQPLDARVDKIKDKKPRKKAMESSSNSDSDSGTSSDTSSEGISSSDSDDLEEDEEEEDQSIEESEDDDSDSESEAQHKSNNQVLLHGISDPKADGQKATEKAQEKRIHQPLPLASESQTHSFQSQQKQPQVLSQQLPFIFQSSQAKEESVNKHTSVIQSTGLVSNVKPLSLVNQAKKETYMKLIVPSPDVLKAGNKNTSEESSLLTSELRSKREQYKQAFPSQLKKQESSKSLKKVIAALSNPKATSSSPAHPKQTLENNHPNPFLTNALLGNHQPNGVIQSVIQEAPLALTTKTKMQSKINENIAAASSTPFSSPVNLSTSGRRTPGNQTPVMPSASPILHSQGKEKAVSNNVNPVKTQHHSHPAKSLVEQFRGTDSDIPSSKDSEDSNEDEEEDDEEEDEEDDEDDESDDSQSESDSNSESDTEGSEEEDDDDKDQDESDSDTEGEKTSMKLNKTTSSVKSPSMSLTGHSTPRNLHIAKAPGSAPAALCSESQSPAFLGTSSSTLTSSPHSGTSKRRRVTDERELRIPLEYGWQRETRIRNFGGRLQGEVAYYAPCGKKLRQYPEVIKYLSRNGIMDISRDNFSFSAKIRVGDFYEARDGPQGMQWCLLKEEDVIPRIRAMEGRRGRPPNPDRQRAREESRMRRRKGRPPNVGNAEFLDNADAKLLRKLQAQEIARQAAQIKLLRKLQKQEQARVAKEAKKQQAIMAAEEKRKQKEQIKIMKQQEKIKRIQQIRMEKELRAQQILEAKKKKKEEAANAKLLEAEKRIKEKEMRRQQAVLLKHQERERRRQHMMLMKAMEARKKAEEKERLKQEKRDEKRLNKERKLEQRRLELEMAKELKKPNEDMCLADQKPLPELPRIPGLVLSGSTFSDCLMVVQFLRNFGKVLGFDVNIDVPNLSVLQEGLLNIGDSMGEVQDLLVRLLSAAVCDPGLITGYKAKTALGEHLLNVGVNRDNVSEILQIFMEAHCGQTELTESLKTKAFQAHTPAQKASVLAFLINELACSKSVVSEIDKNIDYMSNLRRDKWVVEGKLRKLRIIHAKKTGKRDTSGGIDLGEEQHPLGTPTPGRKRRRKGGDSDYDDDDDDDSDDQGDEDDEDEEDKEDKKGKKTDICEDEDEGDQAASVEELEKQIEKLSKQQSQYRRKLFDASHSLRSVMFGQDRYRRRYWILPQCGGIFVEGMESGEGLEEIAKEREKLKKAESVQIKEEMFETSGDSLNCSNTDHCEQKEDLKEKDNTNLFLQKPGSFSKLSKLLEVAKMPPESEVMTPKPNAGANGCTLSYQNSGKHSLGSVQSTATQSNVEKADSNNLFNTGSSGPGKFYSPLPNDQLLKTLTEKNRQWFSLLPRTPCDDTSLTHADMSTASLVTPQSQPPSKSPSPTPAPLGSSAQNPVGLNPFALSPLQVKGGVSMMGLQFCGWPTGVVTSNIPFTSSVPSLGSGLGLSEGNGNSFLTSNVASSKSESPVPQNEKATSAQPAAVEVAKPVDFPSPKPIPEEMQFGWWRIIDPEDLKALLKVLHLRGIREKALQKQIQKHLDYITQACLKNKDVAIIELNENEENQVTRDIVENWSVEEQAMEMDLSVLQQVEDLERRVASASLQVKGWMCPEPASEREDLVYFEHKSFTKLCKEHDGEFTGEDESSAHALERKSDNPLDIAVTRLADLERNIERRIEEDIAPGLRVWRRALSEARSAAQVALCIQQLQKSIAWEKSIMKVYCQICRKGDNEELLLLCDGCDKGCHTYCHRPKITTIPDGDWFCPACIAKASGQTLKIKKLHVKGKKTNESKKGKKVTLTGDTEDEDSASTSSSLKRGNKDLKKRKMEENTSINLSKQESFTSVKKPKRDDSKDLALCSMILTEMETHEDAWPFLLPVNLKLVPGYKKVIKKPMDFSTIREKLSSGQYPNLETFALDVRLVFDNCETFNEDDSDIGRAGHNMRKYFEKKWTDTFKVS

[9] = target: T2, Bromodomain-containing protein 1 (Homo sapiens) (UniProt O95696); assay: Binding affinity to human recombinant His6-tagged BRD1 (E556 to A688 residues) expressed in Escherichia coli BL21 (DE3) cells assessed as change in melting temperature at 200 uM incubated for 30 mins by SYPRO orange dye based thermal shift assay; summary of the method: as §1
T2 sequence (whole entry): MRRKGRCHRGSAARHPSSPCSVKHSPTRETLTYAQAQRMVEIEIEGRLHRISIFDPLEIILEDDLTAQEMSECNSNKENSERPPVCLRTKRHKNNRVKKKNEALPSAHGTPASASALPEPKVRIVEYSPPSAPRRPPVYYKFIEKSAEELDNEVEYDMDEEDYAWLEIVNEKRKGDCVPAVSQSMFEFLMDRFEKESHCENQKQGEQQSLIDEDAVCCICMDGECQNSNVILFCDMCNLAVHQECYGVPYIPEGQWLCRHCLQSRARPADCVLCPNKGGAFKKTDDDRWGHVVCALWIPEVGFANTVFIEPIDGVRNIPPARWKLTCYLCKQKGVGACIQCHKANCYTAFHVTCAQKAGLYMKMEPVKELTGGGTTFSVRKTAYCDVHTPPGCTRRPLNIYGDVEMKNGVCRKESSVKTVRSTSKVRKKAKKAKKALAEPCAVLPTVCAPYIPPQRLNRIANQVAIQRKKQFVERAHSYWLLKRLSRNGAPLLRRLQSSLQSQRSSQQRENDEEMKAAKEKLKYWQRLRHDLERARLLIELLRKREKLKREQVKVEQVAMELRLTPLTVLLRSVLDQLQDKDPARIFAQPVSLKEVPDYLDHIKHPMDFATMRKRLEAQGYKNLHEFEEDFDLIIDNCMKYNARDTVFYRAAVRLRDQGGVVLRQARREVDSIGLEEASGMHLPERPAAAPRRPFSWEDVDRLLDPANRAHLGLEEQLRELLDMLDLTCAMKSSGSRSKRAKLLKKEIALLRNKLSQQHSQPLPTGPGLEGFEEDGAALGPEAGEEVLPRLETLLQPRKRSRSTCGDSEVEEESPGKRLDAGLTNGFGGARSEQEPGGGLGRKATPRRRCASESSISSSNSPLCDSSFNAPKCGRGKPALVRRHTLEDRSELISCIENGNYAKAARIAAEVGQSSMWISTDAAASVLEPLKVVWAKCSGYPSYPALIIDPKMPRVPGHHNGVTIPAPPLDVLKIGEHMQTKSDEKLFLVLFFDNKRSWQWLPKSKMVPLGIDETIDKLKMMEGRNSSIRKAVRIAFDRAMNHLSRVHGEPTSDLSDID

[10] = target: Histone acetyltransferase KAT2B (Homo sapiens) (UniProt Q92831); assay: Binding affinity to human recombinant His6-tagged PCAF (G715 to D831 residues) expressed in Escherichia coli BL21 (DE3) cells assessed as change in melting temperature at 200 uM incubated for 30 mins by SYPRO orange dye based thermal shift assay; summary of the method: as §1
Sequence of Histone acetyltransferase KAT2B (Homo sapiens) (Q92831 whole entry, looked up, the tested form may be a part): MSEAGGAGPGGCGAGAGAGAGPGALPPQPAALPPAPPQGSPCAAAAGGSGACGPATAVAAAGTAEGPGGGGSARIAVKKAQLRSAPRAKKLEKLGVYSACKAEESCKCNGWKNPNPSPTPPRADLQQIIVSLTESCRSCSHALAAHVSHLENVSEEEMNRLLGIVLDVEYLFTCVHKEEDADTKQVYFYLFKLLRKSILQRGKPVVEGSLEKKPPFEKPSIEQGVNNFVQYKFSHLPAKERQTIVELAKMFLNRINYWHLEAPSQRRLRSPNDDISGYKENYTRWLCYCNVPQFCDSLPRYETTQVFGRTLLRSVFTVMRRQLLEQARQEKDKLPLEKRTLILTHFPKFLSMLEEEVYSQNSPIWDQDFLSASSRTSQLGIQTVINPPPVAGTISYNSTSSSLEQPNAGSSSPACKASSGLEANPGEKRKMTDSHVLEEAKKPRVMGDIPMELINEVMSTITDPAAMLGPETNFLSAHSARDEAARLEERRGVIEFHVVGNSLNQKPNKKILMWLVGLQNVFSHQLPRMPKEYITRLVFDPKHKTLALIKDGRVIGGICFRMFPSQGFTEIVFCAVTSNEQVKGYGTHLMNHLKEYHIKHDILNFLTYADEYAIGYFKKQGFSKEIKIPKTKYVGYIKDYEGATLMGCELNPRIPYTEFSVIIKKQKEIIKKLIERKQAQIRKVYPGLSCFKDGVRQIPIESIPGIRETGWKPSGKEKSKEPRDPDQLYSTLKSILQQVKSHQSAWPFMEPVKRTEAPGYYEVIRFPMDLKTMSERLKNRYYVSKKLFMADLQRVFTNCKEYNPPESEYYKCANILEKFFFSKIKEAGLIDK

[11] = target: Transcription initiation factor TFIID subunit 1 (Homo sapiens) (UniProt P21675); assay: Binding affinity to human recombinant His6-tagged TAF1 bromodomain 1 (R1377 to D1503 residues) expressed in Escherichia coli BL21 (DE3) cells assessed as change in melting temperature at 200 uM incubated for 30 mins by SYPRO orange dye based thermal shift assay; summary of the method: as §1
[12] = target: Histone-lysine N-methyltransferase ASH1L (Homo sapiens) (UniProt Q9NR48); assay: Binding affinity to human recombinant His6-tagged ASH1L (E2433 to E2564 residues) expressed in Escherichia coli BL21 (DE3) cells assessed as change in melting temperature at 200 uM incubated for 30 mins by SYPRO orange dye based thermal shift assay; summary of the method: as §1
LNCaP = assay: Antiproliferative activity against AR-positive human LNCAP cells assessed as reduction in cell viability incubated for 96 hrs by cell-titer glo assay; assay type: functional, cell-based
Summary of the method: (§2)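 Prostate cancer cells treated across a concentration range; viability read by CellTiter-Glo luminescence; experiments in triplicate; IC50 derived from the dose–response curves.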

LNCaP C4-2B = assay: Antiproliferative activity against AR-positive human C4-2B cells assessed as reduction in cell viability incubated for 96 hrs by cell-titer glo assay; assay type: functional, cell-based; summary of the method: as §2
CWR22R = assay: Antiproliferative activity against AR-positive human 22Rv1 cells assessed as reduction in cell viability incubated for 96 hrs by cell-titer glo assay; assay type: functional, cell-based; conditions: 22Rv1, 96 h; summary of the method: as §2

IC50 [1] | TdeltaS [2] | deltaH [3] | deltaG [4] | ΔTm [5] | ΔTm [6] | ΔTm [7] | ΔTm [8] | ΔTm [9] | ΔTm [10] | ΔTm [11] | ΔTm [12] | IC50 (LNCaP) | IC50 (LNCaP C4-2B) | Structure (SMILES) | IC50 (CWR22R)
130 nM | -2.5 kcal/mol | -12.2 kcal/mol | -9.7 kcal/mol | 5.3 °C | 8.1 °C | 5.6 °C | 0 °C | -0.1 °C | 2.7 °C | 0.1 °C | 0.3 °C | 1060 nM | 2620 nM | COc1cc2onc(C)c2cc1NS(=O)(=O)c1cc(Br)ccc1OC | 1500 nM
300 nM | -1.4 kcal/mol | -10.7 kcal/mol | -9.3 kcal/mol | 6 °C | 8.9 °C | 4.2 °C | -0.6 °C | 0 °C | -0.6 °C | -0.6 °C | -0.9 °C | 570 nM | 850 nM | Cc1noc2c(Br)cc(-c3nc4ccc(N5CCOCC5)cc4n3CC3CCCCC3)cc12 | 640 nM
180 nM | -2.2 kcal/mol | -11.9 kcal/mol | -9.7 kcal/mol | 6.3 °C | 8.7 °C | 3.6 °C | -0.6 °C | 0.3 °C | -0.6 °C | -0.9 °C | -0.5 °C | 470 nM | 840 nM | Cc1noc2ccc(-c3nc4ccc(N5CCOC[C@@H]5C)cc4n3CC3CCCCC3)cc12 | 700 nM
150 nM | -6 kcal/mol | -15.3 kcal/mol | -9.3 kcal/mol | 5.3 °C | 6.5 °C | 5.1 °C | 0.3 °C | -0.4 °C | 2.6 °C | -0.1 °C | -0.1 °C | 6160 nM | 6430 nM | CNc1cc2onc(C)c2cc1NS(=O)(=O)c1cc(Br)ccc1OC | 6730 nM
